# Source: ChEMBL document CHEMBL1139721, “Inhibition of P-glycoprotein-mediated multidrug efflux by aminomethylene and ketomethylene analogs of reversins” (Bioorg Med Chem Lett, 2006)
# Peptide text beside a SMILES is read from it. * marks the point of attachment. Cbz = O=C(OCc1ccccc1)*; Boc = CC(C)(C)OC(=O)*; OcHex = C1CCC(O*)CC1; OBn = c1ccc(CO*)cc1; OtBu = CC(C)(C)O*
# System: K562/R7
# Experiment: Inhibition of P-glycoprotein-mediated daunorubicin efflux in K562/R7 cells at 10 uM relative to control
# Assay type: cell-based
# Details: Homo sapiens
# How it was run: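 K562/R7 human leukemic cells with high P-glycoprotein expression, 1 million per mL RPMI 1640, incubated 1 h at 37 °C with daunorubicin (10 μM final) with or without inhibitor at 10 µM. Cells washed twice in ice-cold PBS, held on ice, then read by flow cytometry. Activity expressed relative to cyclosporin A (2 μM final, set as 100%). Duplicates, at least three separate experiments; SD reported.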
row,SMILES,inhibition [%]
1,O=C(CCC(=O)N[C@@H](CCC(=O)OC1CCCCC1)C(=O)OCc1ccccc1)N[C@@H](CCC(=O)OCc1ccccc1)C(=O)OCc1ccccc1,94.5
2,O=C(CCCN[C@@H](CCC(=O)OC1CCCCC1)C(=O)OCc1ccccc1)N[C@@H](CCC(=O)OCc1ccccc1)C(=O)OCc1ccccc1,98.3
3,CC(C)C(OC(=O)CC[C@H](NCCCC(=O)N[C@@H](CCC(=O)OCc1ccccc1)C(=O)OCc1ccccc1)C(=O)OCc1ccccc1)C(C)C,54.7
4,CC(C)(C)OC(=O)N[C@@H](CC(=O)OCc1ccccc1)C(=O)CCC(=O)N[C@@H](CCCCNC(=O)OCc1ccccc1)C(=O)OC(C)(C)C,86.6
5,CC(C)(C)OC(=O)N[C@@H](CC(=O)OCc1ccccc1)C(=O)N[C@@H](CCCCNC(=O)OCc1ccccc1)C(=O)OC(C)(C)C (Boc-Asp(OBn)-Lys(Cbz)-OtBu),72.7
6,CC(C)C(OC(=O)CC[C@H](NC(=O)OC(C)(C)C)C(=O)N[C@@H](CCCCNC(=O)OCc1ccccc1)C(=O)OC(C)(C)C)C(C)C,52.7
7,CC(C)(C)OC(=O)N[C@@H](CCC(=O)OCc1ccccc1)CN[C@@H](CCCCNC(=O)OCc1ccccc1)C(=O)OC(C)(C)C,79.1
8,CC(C)(C)OC(=O)N[C@@H](CCC(=O)OC1CCCCC1)C(=O)N[C@@H](CCCCNC(=O)OCc1ccccc1)C(=O)OC(C)(C)C (Boc-Glu(OcHex)-Lys(Cbz)-OtBu),85.4
9,O=C(CCC(=O)N[C@@H](CCC(=O)OCc1ccccc1)C(=O)OCc1ccccc1)N[C@@H](CCC(=O)OCc1ccccc1)C(=O)OCc1ccccc1,93.7
10,CC(C)(C)OC(=O)N[C@H](CN[C@@H](CCCCNC(=O)OCc1ccccc1)C(=O)OC(C)(C)C)CC(=O)OCc1ccccc1,74.1
11,CC(C)C(OC(=O)CC[C@@H](C(=O)OCc1ccccc1)N(CCCC(=O)N[C@@H](CCC(=O)OCc1ccccc1)C(=O)OCc1ccccc1)CCCC(=O)N[C@@H](CCC(=O)OCc1ccccc1)C(=O)OCc1ccccc1)C(C)C,3.35
12,O=C(CCCN[C@@H](CC(=O)OCc1ccccc1)C(=O)OCc1ccccc1)N[C@@H](CCC(=O)OCc1ccccc1)C(=O)OCc1ccccc1,82.2
